Assay results of several laboratories.
Compare with care: the assays were run in different laboratories.
Target: Mitogen-activated protein kinase 1 (MAPK1, Homo sapiens, UniProt P28482)

| Structure (SMILES) | effect on | mode | technique | tested at | endpoint | value |
| --- | --- | --- | --- | --- | --- | --- |
| Cn1cncc1[C@@](O)(COc1ccc(C#N)cc1-c1ccc(OC(F)(F)F)cc1)c1ccc(C#N)cc1 | cell-free assay |  | competition with immobilised ligand | 1 µM | remaining binding | 91% |
| O=c1[nH]c2ccccc2n1C1CCN(Cc2ccc(-c3[nH]c4cc5ncnc5cc4nc3-c3ccccc3)cc2)CC1 | cell-free assay |  |  | 0.5 µM | remaining signal | 112% |
| Cn1cc(-c2cc(F)cc(N3CCn4c(cc5c4CCCC5)C3=O)c2CO)cc(Nc2ccc(N3CCN(C4COC4)CC3)cn2)c1=O | enzyme activity | inhibitor |  | 0.1 µM | inhibition | 4% |
| C[C@@H](O)[C@H](N)C(=O)N1CCC[C@H]1C(=O)N1CCC[C@H]1C(=O)N[C@H](C(N)=O)[C@@H](C)O | enzyme activity | inhibitor |  | 30 µM | inhibition | -2% |
| N#CC1(c2ccccn2)CCN(Cc2cc(C(=O)O)c(=O)n3ccccc23)CC1 | cell-free assay |  | competition with immobilised ligand | 1 µM | remaining binding | 100% |
| CC(C)(C)c1cc(C=C(C#N)C#N)cc(Br)c1O | enzyme activity | inhibitor |  | 0.5 µM | remaining activity | 91.3% |
| Cc1ncc(C)n2nc(/C=C/c3nc(N4CCCC4)cc(N4CCOCC4)n3)nc12 | enzyme activity | inhibitor |  | 10 µM | inhibition | 7% |
| COc1ncccc1-c1cnn2ccc(N3CCN(C(=O)OC(C)C)CC3)nc12 | binding |  | competition with immobilised ligand | 1 µM | remaining binding | 100% |
| Cc1nn(C)cc1-c1nc2c(N3CCN(Cc4ccc(Cl)cc4)CC3)c(Cl)cnc2[nH]1 | binding |  | competition with immobilised ligand | 1 µM | remaining binding | 100% |
| Nc1ncc(-c2nc(N3CCOCC3)nc(N3CCOCC3)n2)c(C(F)F)n1 | binding |  | competition with immobilised ligand | 10 µM | remaining binding | 98% |
| C#Cc1n[nH]c2c(-c3cn(C(C)c4ccccn4)c(=O)[nH]c3=O)cc(F)cc12 (stereo not drawn) | enzyme activity | inhibitor |  | 1 µM | inhibition | 7.2% |
| CNC1(c2ccccc2Cl)CCCCC1=O (racemic) | enzyme activity | inhibitor |  | 30 µM | inhibition | 2% |
| C#Cc1n[nH]c2c(-c3cn([C@@H](C)c4ccccc4)c(=O)[nH]c3=O)cc(F)cc12 | enzyme activity | inhibitor |  | 0.1 µM | inhibition | 0.5% |
| O=C(Nc1cccnn1)N1CCN([C@@H]2CCOc3cc(C(F)(F)F)ccc32)CC1 | enzyme activity | inhibitor |  | 20 µM | inhibition | -4% |
| Cn1cc(-c2cccc(N3CCc4c(sc5c4CC(C)(C)C5)C3=O)c2CO)cc(Nc2ccncn2)c1=O | enzyme activity | inhibitor |  | 1 µM | inhibition | -1% |
